Reference: PubChem BioAssay
Active and inactive are the calls of the source.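 The calls were made as follows, unless noted: active = potentiation averaged over duplicate wells exceeding buffer-only control mean by more than 3 SD; inactive = the rest.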

Experiments:
[1] = thallium flux activation in parental CHO cells, counter-screen for KCNQ1 potentiator project (AID 493006;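 active = duplicate-averaged activation above buffer control mean plus 5 SD of those controls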); conditions: parental CHO-K1 cells, FluxOR thallium flux, at 10 µM; active compounds read high
In short: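 Material: parental CHO-K1 cells, FluxOR dye-loaded; Also added: Potassium/thallium depolarization pulse; Schedule: overnight 37 °C plating, 90 min dye, 20 min dark compound; Signal: kinetic FluxOR fluorescence, 10 s baseline, 110 s after stimulus.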

[2] = target: Potassium voltage-gated channel subfamily KQT member 1 (Homo sapiens) (UniProt P51787); experiment: KCNQ1 potassium channel potentiators, confirmation, FluxOR thallium flux, CHO cells, duplicates (AID 493007); conditions: KCNQ1 cell line, FluxOR thallium flux fluorescence, at 10 µM; active compounds read high, % of reference activator effect, buffer zero;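 as to outcome: cells depolarized by a potassium plus thallium sulfate stimulus after compound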
Chain of Potassium voltage-gated channel subfamily KQT member 1 (Homo sapiens) (P51787 whole entry, looked up): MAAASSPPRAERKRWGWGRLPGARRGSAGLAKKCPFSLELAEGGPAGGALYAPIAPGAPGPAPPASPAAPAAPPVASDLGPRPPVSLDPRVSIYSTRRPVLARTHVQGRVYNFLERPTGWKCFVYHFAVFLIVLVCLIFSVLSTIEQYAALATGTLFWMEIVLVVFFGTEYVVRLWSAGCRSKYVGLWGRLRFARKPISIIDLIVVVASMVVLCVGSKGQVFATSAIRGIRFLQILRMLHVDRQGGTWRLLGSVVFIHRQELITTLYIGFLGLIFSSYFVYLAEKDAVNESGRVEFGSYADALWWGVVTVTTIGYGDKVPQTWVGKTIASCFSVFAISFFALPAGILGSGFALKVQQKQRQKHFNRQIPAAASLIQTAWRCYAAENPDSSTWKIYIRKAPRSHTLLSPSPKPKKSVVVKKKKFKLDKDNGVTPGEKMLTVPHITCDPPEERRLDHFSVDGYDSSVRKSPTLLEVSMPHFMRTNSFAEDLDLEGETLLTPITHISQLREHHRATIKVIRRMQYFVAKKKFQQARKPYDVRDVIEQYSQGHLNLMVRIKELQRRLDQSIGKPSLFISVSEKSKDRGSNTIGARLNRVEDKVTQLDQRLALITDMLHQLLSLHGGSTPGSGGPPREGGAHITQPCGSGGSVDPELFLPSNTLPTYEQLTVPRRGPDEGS
In short: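 System: KCNQ1-expressing CHO cell line; technique: kinetic thallium influx fluorescence with FluxOR dye, 10 s baseline, 110 s post-stimulus; timing: dye 90 min then compound 20 min, both at room temperature; controls: buffer-only wells as 0% and R-L3 activator as 100%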

[3] = target: Potassium voltage-gated channel subfamily KQT member 2 (Rattus norvegicus) (UniProt O88943); experiment: rat KCNQ2 channel potentiation, selectivity assay for KCNQ1 potentiator project, KCNQ2-CHO-K1 cells (AID 493009;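 active = mean duplicate potentiation above the buffer control mean plus 5 SD of buffer wells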;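 also: assay conditions were tuned for KCNQ1 rather than KCNQ2 modulators; signal is max minus min fluorescence divided by baseline after thallium stimulus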); conditions: FluxOR thallium flux fluorescence, at 10 µM; active compounds read high, scaled: buffer 0, activator control 100
Chain of Potassium voltage-gated channel subfamily KQT member 2 (Rattus norvegicus) (O88943 whole entry, looked up): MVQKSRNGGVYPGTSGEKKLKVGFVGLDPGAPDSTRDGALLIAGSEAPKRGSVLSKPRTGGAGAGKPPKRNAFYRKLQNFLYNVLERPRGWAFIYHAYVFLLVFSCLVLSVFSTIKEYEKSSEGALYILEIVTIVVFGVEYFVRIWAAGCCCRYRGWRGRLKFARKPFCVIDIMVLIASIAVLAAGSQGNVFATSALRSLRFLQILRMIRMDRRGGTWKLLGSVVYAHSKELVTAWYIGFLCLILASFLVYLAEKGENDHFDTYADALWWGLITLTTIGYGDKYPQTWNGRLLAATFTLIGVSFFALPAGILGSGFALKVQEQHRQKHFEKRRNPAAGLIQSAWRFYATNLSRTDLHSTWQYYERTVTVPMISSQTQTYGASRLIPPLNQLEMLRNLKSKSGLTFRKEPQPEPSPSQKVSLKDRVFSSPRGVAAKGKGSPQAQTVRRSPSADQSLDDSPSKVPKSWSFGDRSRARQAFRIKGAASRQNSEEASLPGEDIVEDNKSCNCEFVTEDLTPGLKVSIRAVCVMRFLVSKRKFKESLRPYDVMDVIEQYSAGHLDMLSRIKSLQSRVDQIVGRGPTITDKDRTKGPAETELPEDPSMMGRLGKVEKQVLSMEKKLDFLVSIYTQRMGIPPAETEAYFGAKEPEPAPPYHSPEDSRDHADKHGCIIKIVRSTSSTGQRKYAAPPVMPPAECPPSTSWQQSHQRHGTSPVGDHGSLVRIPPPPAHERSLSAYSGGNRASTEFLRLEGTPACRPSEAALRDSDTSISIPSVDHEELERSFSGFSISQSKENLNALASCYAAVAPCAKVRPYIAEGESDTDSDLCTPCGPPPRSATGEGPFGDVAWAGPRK

[4] = target: Potassium voltage-gated channel subfamily KQT member 1 (Homo sapiens) (UniProt P51787); experiment: KCNQ1 channel current potentiators, confirmation, orthogonal assay for KCNQ1 potentiator project, IonWorks patch clamp, KCNQ1-CHO cells (AID 493184;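 active = current rise at least 3 SD above the untreated control mean in each of two repeat wells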); conditions: automated patch clamp current, at 10 µM; active compounds read high
In short: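 Test system: KCNQ1-expressing CHO cells. Medium: pH 7.4 external bath. Probe or stimulus: voltage step from -90 mV holding to +40 mV, 2,000 ms. Compound: 10 µM final, single point. Detection: automated perforated-patch electrophysiology. Read-out: percent current increase versus pre-compound level. Repeats: two replicates.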

[5] = target: Potassium voltage-gated channel subfamily E member 1 (Homo sapiens) + Potassium voltage-gated channel subfamily KQT member 1 (Homo sapiens) (UniProt P15382+P51787); experiment: KCNQ1/KCNE1 complex potentiators, confirmation, selectivity assay for KCNQ1 potentiator project, thallium flux, CHO-K1 KCNQ1/E1 cells (AID 493186;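 active = mean duplicate activation above the buffer control mean plus 5 SD of those controls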); conditions: FluxOR thallium flux, at 10 µM; active compounds read high
Chain of Potassium voltage-gated channel subfamily E member 1 (Homo sapiens) + Potassium voltage-gated channel subfamily KQT member 1 (Homo sapiens) (P51787 whole entry, looked up): as the sequence (P51787 whole entry, looked up) above
In short: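 Material: CHO-K1 cells with KCNQ1/E1 / Timing: dye 90 min, compound 20 min, room temperature / Technique: kinetic thallium-sensitive FluxOR dye fluorescence / Read-out: percent activation scaled between buffer and R-L3 ratio signals / Replicates: tested in duplicate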

| SMILES | outcome [1] | outcome [2] | outcome [3] | outcome [4] | outcome [5] | potentiation [2] | potentiation [3] |
| --- | --- | --- | --- | --- | --- | --- | --- |
| CC1CCCCN1CCCNC(=O)Cn1ncc2c([nH]c3ccccc32)c1=O (stereo not given) | inactive | inactive | inactive | inactive | inactive |  |  |
| C=CCNC(=S)Nc1nc2c(cc1C(=O)OCC)CCCC2 | inactive |  | inactive | inactive | inactive | 39% (active) |  |
| COCCOC(=O)/C(=C/c1ccc(OC(=O)c2ccccc2)cc1)C(C)=O | inactive | inactive | inactive | inactive | inactive |  |  |
| S=c1[nH]c(-c2ccccc2)cn1/N=C/c1ccc(Br)cc1 | inactive | inactive | inactive | inactive | inactive |  |  |
| CCCCn1c(=O)[nH]c(=O)c2c1nc(Cn1ncc(Cl)c(Cl)c1=O)n2CCC | inactive | inactive | inactive | inactive | inactive |  |  |
| O=C(CNc1ccc(Br)cc1)NNC1=NCCC1 | inactive | inactive |  | inactive | inactive |  | 142% (active) |
| CCN(CC)C(=S)SCC(=O)Nc1nc(=O)c2ccccc2s1 | inactive | inactive | inactive | inactive | inactive |  |  |
| Cc1cccc(C)c1OCc1cc(C(=O)N(C)Cc2cc(C3CC3)n[nH]2)no1 | inactive | inactive | inactive | inactive | inactive |  |  |
| CCOC(=O)C(Sc1nnc(-c2ccncc2)o1)C(C)=O (stereo not given) | inactive | inactive | inactive | inactive | inactive |  |  |
| O=C(NC(=S)N1CCCCCC1)c1ccccc1Cl | inactive |  |  | inactive | inactive | 25% (active) | 146% (active) |
| S=c1nc[nH]c2c1[nH]c1ccc(Cl)cc12 | inactive | inactive | inactive | inactive | inactive |  |  |
| CCCn1c(SCC(=O)Nc2ccccc2C(=O)OC)nc2c1c(=O)n(C)c(=O)n2C | inactive |  | inactive | inactive | inactive | 120% (active) |  |
| COc1ccc(Cl)cc1C(=O)NNC(=S)NC(=O)c1cc(-c2ccccc2)nc2ccccc12 | inactive | inactive | inactive | inactive | inactive |  |  |
| Cc1cccc(C(=O)O/N=C(\N)c2cccc([N+](=O)[O-])c2)c1 | inactive | inactive | inactive | inactive | inactive |  |  |
| CN1CCN(c2ccc(S(=O)(=O)N3CCCCC3)cc2NC(=O)COc2cccc(Cl)c2)CC1 | inactive | inactive | inactive | inactive | inactive |  |  |
| C=CCn1c(O)c(N=NC(=S)Nc2ccc(OC)cc2)c2ccccc21 | inactive |  | inactive | inactive | inactive | 33.5% (active) |  |
| O=C1c2ccccc2C(=O)C12OC2c1cccc2ccccc12 (stereo not given) | inactive | inactive | inactive | inactive | inactive |  |  |
| O=C(Nc1nnc(-c2ccccc2)o1)c1cc(Cl)sc1Cl | inactive | inactive |  | inactive | inactive |  | 148% (active) |
| CC(C)CNC(=S)NC(=O)c1ccc([N+](=O)[O-])cc1 | inactive | inactive | inactive | inactive | inactive |  |  |
| O=C(Nc1ccc(N2CCCC(O)C2)cc1)c1snc2c(=O)[nH]cnc12 (stereo not given) | inactive | inactive | inactive | inactive | inactive |  |  |
| CCCC(=O)N(Cc1cccnc1)c1nc2c(OC)ccc(Cl)c2s1 | inactive |  | inactive | inactive | inactive | 51.5% (active) |  |
| Cc1ccc(-n2ncc(C(=O)Nc3cc(Cl)cc(Cl)c3)c2C2CCNCC2)cc1C | inactive | inactive | inactive | inactive | inactive |  |  |
| Cc1cccc(OCc2n[nH]c(=S)n2C2CCCCC2)c1 | inactive | inactive | inactive | inactive | inactive |  |  |
| C=CCn1c(=S)[nH]c2cc(-c3ccccc3)sc2c1=O | inactive | inactive | inactive | inactive | inactive |  |  |
| C=CCSc1nc2c(c(=O)[nH]1)C(C(C)C)C(C#N)=C(N)O2 (stereo not given) | inactive | inactive | inactive | inactive | inactive |  |  |
| CCCCCCOc1ccc(N2C(=O)CC(N3CCN(C(=O)c4ccco4)CC3)C2=O)cc1 (stereo not given) | inactive |  | inactive | inactive | inactive | 17.5% (active) |  |
| CS(=O)(=O)c1ccc(C(=O)OCc2nnc(-c3ccccc3)o2)cc1[N+](=O)[O-] | inactive | inactive | inactive | inactive | inactive |  |  |
| O=C(NC1CCCC1)C(=O)N(Cc1cccnc1)C(C(=O)NC1CCCC1)c1ccco1 (stereo not given) | inactive |  | inactive | inactive | inactive | 35% (active) |  |
| COc1ccc(CCNC(=O)CCOc2cc(C)ccc2C)cc1OC | inactive | inactive | inactive | inactive | inactive |  |  |
| CC1Oc2ccccc2N(CC(=O)N2CCCCCC2)C1=O (stereo not given) | inactive |  | inactive | inactive | inactive | 27.5% (active) |  |
